Entries after “also recorded” stand apart in the source; their conditions may differ.
Experiments:
MGG8 cells [1] = assay: cells in S phase, BrdU incorporation, MGG8; format: cell-based, human; settings: NOC 3 μM
T98G cells [2] = assay: cells in S phase, BrdU incorporation, T98G; format: cell-based, human
MGG8 cells [3] = assay: cell viability WST-1, MGG8; format: cell-based, human; settings: 72 h
COLO205 cells = assay: NCI-60 cancer cell panel, COLO205; format: cell-based; settings: Homo sapiens, COLO 205
[4] = tested on: six human glioma cell lines (SF-268, SF-295, SF-539, SNB-19, SNB-75, U251); assay: NCI-60 cell line panel, six glioma lines; format: cell-based; settings: read-out: IC50s (growth inhibition, TGI50 in Figure 2A)
[5] = tested on: COLO205 cell-derived subcutaneous xenografts; assay: COLO205 xenograft flank tumor model; format: in vivo, mouse
CD1 mice = assay: maximal tolerated dose and dose range finding; format: in vivo, mouse; settings: bidaily i.p. 20 mg/kg, 5 days/week for 4 weeks
In short: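 CD1 mice dosed i.p. at 5, 10, 20, 50, 100 or 150 mg/kg, or with the corresponding volume of no-drug formulation (vehicle). Monitored for signs of general distress. Regimen 2: 20 mg/kg i.p. bidaily, 5 days/week for 4 weeks.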

PDGFB-glioma = assay: RCAS/tv-a PDGFB glioma mouse model; format: in vivo; settings: for tumor density by olig-2 immunostaining: each arm at its regimen (ST-401 regimen 2; TMZ 50 mg/kg); for necrotic area: end-stage histopathology, each arm at its regimen
HCT116 cells = assay: live cell imaging of MT assembly rates; format: cell-based, human
In short: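 HCT116 cells expressing EB1-GFP to label growing microtubule ends. Imaged at a single Z-plane at 500-ms intervals. Assembly rates scored in interphase cells by particle tracking, before treatment and again after compound wash-out (POST).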

T98G cells [6] = assay: cell viability WST-1, T98G; format: cell-based; settings: Homo sapiens, 72 h, read-out: IC50, overall cell viability
[7] = tested on: PD-glioma isolates (proneural, mesenchymal, classical, MGG8); assay: viability of PD-glioma isolates; format: cell-based; settings: Homo sapiens, read-out: IC50, antitumor activity (viability, WST-1)
tubulin = tubulin assembly, pelleting assay; format: biochemical; settings: compared to ST-360
In short: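 Tubulin assembly assessed by pelleting assay, with release of free tubulin measured. Mean ± SEM from 3 to 5 experiments.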

[8] = tested on: tubulin (colchicine site); assay: [3H]colchicine binding to purified tubulin; settings: 5 μM compound; mean of n = 3
[9] = pharmacokinetics, plasma and brain by LC-MS; format: in vivo, mouse
S24 PD-glioma cells [10] = assay: cell death of S24 PD-glioma; format: cell-based, human; settings: Y-27632 50 mM (as printed in Figure S3), 24 h
In short: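 GFP-expressing patient-derived S24 glioma cells treated alongside vehicle (DMSO 1%), then stained with Ho342 and EthD2 and imaged by fluorescence microscopy.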

S24 PD-glioma cells [11] = assay: tumor microtube; format: cell-based, human; settings: Y-27632 50 μM
In short: (§1)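 GFP-expressing patient-derived S24 and BG5 glioma cells treated with increasing test-compound concentrations (e.g. 30 and 300 nM) or controls: DMSO 1% vehicle, Y-27632 50 μM, nocodazole 300 nM. Stained with Ho342/EthD2. TM number and length per cell quantified semi-automatically from immunofluorescence images via a machine learning-based workflow. Two-way ANOVA, Tukey post-test.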

BG5 PD-glioma cells = assay: tumor microtube; format: cell-based, human; settings: Y-27632 50 μM
In short: as §1

Structure (SMILES): COC(=O)Nc1nc2ccc(C(=O)c3cccs3)cc2[nH]1 [NOC, nocodazole, reference compound]
- effect on number of cells in S phase (MGG8 cells [1]): reduce; also recorded: overall less active
- effect on number of cells in S phase (T98G cells [2]; NOC 3 μM, BrdU): Lack of response
- reduction of cell viability (MGG8 cells [3]; NOC 3 µM, WST-1): 18%

Structure (SMILES): CCn1c2ccccc2c2cc(C(O)c3cccc4ncccc34)ccc21 (centres unmarked) [ST-401, (9‐ethyl‐9H‐carbazol‐3‐yl)(quinolin‐5‐yl)methanol]
- IC50 (COLO205 cells): 0.038 µM
- IC50 [4]: 0.023 to 0.069 µM
- treated tumors that stopped growing despite ending the treatment ([5]; Regimen 2): approximately 50%
- life-expectancy / survival of treated mice ([5]; Regimen 2, n = 10 mice per arm): significant increase in average survival; also recorded: doubling
- time without recurrence after ending treatment ([5]; tumors that stopped growing): ≥ 28 days
- response on number of cells in S phase (T98G cells [2]; 72 h, BrdU incorporation, concentration-response): absent
- adverse effects (Regimen 2) (CD1 mice): did not trigger adverse effects
- average survival (PDGFB-glioma; ST-401+RT arm): 50 days
- average survival (PDGFB-glioma; ST-401+TMZ arm): 46 days
- effect on average median survival, single agent (PDGFB-glioma; ST-401 regimen 2): did not affect average median survival
- enhancement of the therapeutic efficacy of RT (PDGFB-glioma; ST-401 regimen 2 + RT single dose 10-Gy): 66%
- enhancement of the therapeutic efficacy of TMZ (PDGFB-glioma; ST-401 regimen 2 + TMZ 50 mg/kg): 60%
- increase in mitotic figures versus control arm (PDGFB-glioma; ST-401 regimen 2, H&E, end stage): 69%
- increase in tumor density (relative area of HA expression) (PDGFB-glioma; ST-401 regimen 2, semi-quantitative IHC): 54%
- tumor density by olig-2 immunostaining (PDGFB-glioma): increase
- necrotic area (PDGFB-glioma): did not reach significance
- time for MT assembly to reach initial rates after wash-out (HCT116 cells; 100 nM, after wash-out): ≤ 15 min
- reduction in MT assembly rate (HCT116 cells; 100 nM, interphase cells, compared to NOC 100 nM): milder reduction
- inhibition of MT assembly (HCT116 cells; 200 nM, within 15 min): completely and reversibly inhibited all MT assembly
- IC50 (T98G cells [6]): 0.036 µM
- IC50 (MGG8 cells [3]; Homo sapiens, read-out: IC50, overall cell viability): 0.014 µM
- IC50 [7]: 0.024 to 0.047 µM
- MT disassembly (Δ release of free tubulin) (tubulin): greater MT disassembly
- competition for [3H]colchicine binding to tubulin [8]: 89%
- time plasma levels remained above 250 nM ([9]; bidaily i.p. injections of 20 mg/kg): approximately 16 h
- half-life ([9]; mouse, brain, ip, 150 mg/kg): ~6 h
- concentration reached in brain ([9]; single i.p. 150 mg/kg): micromolar concentrations
- concentration reached in brain ([9]; single i.p. 20 and 5 mg/kg, 30 min): micromolar concentrations
- plasma concentration ([9]; three i.p. injections of 20 mg/kg separated by 8 and 16 h, over 24 h): above 250 nM

Structure (SMILES): Cn1nnc2c(C(N)=O)ncn2c1=O [TMZ, temozolomide, reference compound]
- average median survival (PDGFB-glioma; TMZ 50 mg/kg once per day, 5 days/week for 4 weeks, control 20 days): 30 days
- extension of average median survival (PDGFB-glioma; TMZ 50 mg/kg once per day, 5 days/week for 4 weeks, versus control): 50%
- tumor density by olig-2 immunostaining (PDGFB-glioma): increase
- necrotic area (PDGFB-glioma): unchanged

Structure (SMILES): C[C@@H](N)[C@H]1CC[C@H](C(=O)Nc2ccncc2)CC1 [Y-27632]
- effect on cell death / viability (S24 PD-glioma cells [10]): did not affect cell viability
- effect on TM length/cell (S24 PD-glioma cells [11]): increased
- effect on TM number/cell (S24 PD-glioma cells [11]): increased
- effect on TM length/cell (BG5 PD-glioma cells): increased
- effect on TM number/cell (BG5 PD-glioma cells): increased

Source: article PMC7813200 (Neuro-oncology Advances, 2020)
